We go through 4 molecules from paper PMC9328817 (Journal of Food and Drug Analysis, 2016).

Where a SMILES comes first, the peptide text is derived from it.

In series [1] the test system is HepG2 cells. Briefly: MTT viability assay. The format is cell-based. The following applies: for Inhibitory effect on the growth of HepG2 cancer cells (in words): 0-1 mg/mL; for Growth inhibition of HepG2 cells: highest concentration tested 1 mg/mL, 24, 48 and 72 hours. An outline of the steps:
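HepG2 cells were grown in DMEM with 10% FBS, L-glutamine and 1% penicillin/streptomycin at 37°C, humidified, 5% CO2, and treated in log phase at 80% confluence. After seeding and 24 h incubation, cells received peptides at 0–1 mg/mL for 24, 48 or 72 h. MTT was added (4 h, dark, 37°C), DMSO was added, and A570 was read against untreated cells.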
(Tetrazolium assays rely on reduction of a dye to a coloured formazan, in cell work by metabolically active cells.)

Series [2] has as its system cancer cell growth. Conditions: cited from earlier work.

For `CC(C)C[C@H](NC(=O)[C@H](CCC(N)=O)NC(=O)[C@H](CC(=O)O)NC(=O)[C@H](CCC(N)=O)NC(=O)[C@H](CCC(N)=O)NC(=O)[C@H](CCC(=O)O)NC(=O)[C@H](CC(=O)O)NC(=O)[C@H](CCC(=O)O)NC(=O)[C@@H](NC(=O)[C@H](CCC(N)=O)NC(=O)[C@H](CCC(N)=O)NC(=O)[C@H](CCC(N)=O)NC(=O)[C@H](CCC(=O)O)NC(=O)[C@H](CCC(=O)O)NC(=O)[C@@H](N)CC(C)C)[C@@H](C)O)C(=O)O` [LL-15] (H-LEEQQQTEDEQQDQL-OH), in series [1], the “Inhibitory effect on the growth of HepG2 cancer cells (in words)” value was “no significant inhibitory effects” and the “Growth inhibition of HepG2 cells” value was “about 20%”. On the same counts, the results for `CC(C)C[C@H](NC(=O)[C@H](CCCNC(=N)N)NC(=O)[C@H](Cc1c[nH]cn1)NC(=O)[C@H](CC(C)C)NC(=O)[C@H](CCC(=O)O)NC(=O)[C@H](CCC(=O)O)NC(=O)[C@H](CC(C)C)NC(=O)[C@@H](N)Cc1ccc(O)cc1)C(=O)N[C@@H](CC(N)=O)C(=O)N[C@@H](C)C(=O)NCC(=O)N[C@@H](Cc1ccc(O)cc1)C(=O)O` [YY-11] (H-YLEELHRLNAGY-OH) are “no significant inhibitory effects” and “about 20%”.

With `CC(C)C[C@H](NC(=O)CNC(=O)[C@@H](N)CCCNC(=N)N)C(=O)N[C@@H](Cc1c[nH]cn1)C(=O)N1CCC[C@H]1C(=O)N[C@H](C(=O)N1CCC[C@H]1C(=O)N[C@@H](CCC(N)=O)C(=O)O)C(C)C` [RQ-8] (H-RGLHPVPQ-OH), in series [1], the “Inhibitory effect on the growth of HepG2 cancer cells (in words)” value is listed as “no significant inhibitory effects” and the “Growth inhibition of HepG2 cells” value is reported as “about 20%”.

B1: lactoferrin: iron-binding multifunctional protein in camel milk (protein, UniProt Q9TUM0 20-708, looked up)
Lactotransferrin: ASKKSVRWCTTSPAESSKCAQWQRRMKKVRGPSVTCVKKTSRFECIQAISTEKADAVTLDGGLVYDAGLDPYKLRPIAAEVYGTENNPQTHYYAVAIAKKGTNFQLNQLQGLKSCHTGLGRSAGWNIPMGLLRPFLDWTGPPEPLQKAVAKFFSASCVPCVDGKEYPNLCQLCAGTGENKCACSSQEPYFGYSGAFKCLQDGAGDVAFVKDSTVFESLPAKADRDQYELLCPNNTRKPVDAFQECHLARVPSHAVVARSVNGKEDLIWKLLVKAQEKFGRGKPSGFQLFGSPAGQKDLLFKDSALGLLRISSKIDSGLYLGSNYITAIRGLRETAAEVELRRAQVVWCAVGSDEQLKCQEWSRQSNQSVVCATASTTEDCIALVLKGEADALSLDGGYIYIAGKCGLVPVLAESQQSPESSGLDCVHRPVKGYLAVAVVRKANDKITWNSLRGKKSCHTAVDRTAGWNIPMGLLSKNTDSCRFDEFLSQSCAPGSDPRSKLCALCAGNEEGQNKCVPNSSERYYGYTGAFRCLAENVGDVAFVKDVTVLDNTDGKNTEQWAKDLKLGDFELLCLNGTRKPVTEAESCHLAVAPNHAVVSRIDKVAHLEQVLLRQQAHFGRNGRDCPGKFCLFQSKTKNLLFNDNTECLAKLQGKTTYEEYLGPQYVTAIAKLRRCSTSPLLEACAFLMR
Turning to B1, in series [2], the “Reduction of cancer cell growth” value was 56%.
